# From ChEMBL document CHEMBL1250517, “Synthesis and characterization of novel indole derivatives reveal improved therapeutic agents for treatment of ischemia/reperfusion (I/R) injury” (J Med Chem, 2010)
# pEC50: −log10 of the molar value.
# What was measured:
# Mus musculus [1] = assay: Antiinflammatory activity in Kunming mouse assessed as inhibition of xylene-induced ear edema at 20 mg/kg, po; assay type: functional
# Rattus norvegicus [2] = assay: Antiinflammatory activity in Wistar rat assessed as inhibition of carrageenan-induced paw edema at 20 mg/kg, po administered prior to carrageenan challenge measured after 1 hrs post carrageenan challenge; assay type: functional
# Rattus norvegicus [3] = assay: Antiinflammatory activity in Wistar rat assessed as inhibition of carrageenan-induced paw edema at 20 mg/kg, po administered prior to carrageenan challenge measured after 5 hrs post carrageenan challenge; assay type: functional
# Rattus norvegicus [4] = assay: Antiinflammatory activity in Wistar rat assessed as inhibition of carrageenan-induced paw edema at 20 mg/kg, po administered prior to carrageenan challenge measured after 3 hrs post carrageenan challenge; assay type: functional
# Mus musculus [5] = assay: Antiinflammatory activity in Kunming mouse assessed as inhibition of xylene-induced ear edema at 5 mg/kg, po; assay type: functional
# PC-12 [6] = assay: Antioxidant activity against nitric oxide scavenging activity in rat PC12 cells assessed as cell survival after 14 hrs by MTT assay; assay type: functional, cell-based; conditions: PC-12, 14 h
# In short: (§1)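 PC12 cells (rat adrenal medulla pheochromocytoma) are exposed to free radicals. Compound is given either as preincubation before radical exposure or as incubation after exposure. Viability is read by MTT reduction.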
# PC-12 [7] = assay: Antioxidant activity against H2O2 scavenging activity in rat PC12 cells assessed as cell survival after 14 hrs by MTT assay; assay type: functional, cell-based; conditions: PC-12, 14 h; in short: as §1
# Mus musculus [8] = assay: Antiinflammatory activity in Kunming mouse assessed as inhibition of xylene-induced ear edema at 10 mg/kg, po; assay type: functional
# PC-12 [9] = assay: Antioxidant activity against hydroxyl scavenging activity in rat PC12 cells assessed as cell survival after 14 hrs by MTT assay; assay type: functional, cell-based; conditions: PC-12, 14 h; in short: as §1
# Rattus norvegicus [10] = assay: Antiinflammatory activity in ischemia-reperfused Wistar rat assessed as lung MDA level at 20 mg/kg, ip measured per gram of tissue (RVb = 72.4 +/- 5.1 nmol); assay type: functional; conditions: route intraperitoneal
# In short: (§2)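 Hind-limb ischemia/reperfusion injury model in rats, with compound at 20 mg/kg. Local injury assessed in skeletal muscle and remote injury in lung. Tissue edema is expressed as wet-to-dry tissue weight ratio. Lipid peroxidation is measured as MDA in plasma and lung, and histology uses H&E-stained sections.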
# Rattus norvegicus [11] = assay: Antiinflammatory activity against ischemia-reperfused muscle tissue edema Wistar rat assessed as ratio of wet tissue weight to dry tissue weight at 20 mg/kg, ip; assay type: functional; conditions: route intraperitoneal; in short: as §2
# Rattus norvegicus [12] = assay: Antiinflammatory activity in ischemia-reperfused Wistar rat assessed as MPO level at 20 mg/kg, ip (RVb = 17.3 +/- 0.8 U/g); assay type: functional; conditions: route intraperitoneal; in short: as §2
# Rattus norvegicus [13] = assay: Antiinflammatory activity in ischemia-reperfused Wistar rat assessed as TNFalpha level at 20 mg/kg, ip (RVb = 123.4 +/- 8.9 pg/mL); assay type: functional; conditions: route intraperitoneal; in short: as §2
# Rattus norvegicus [14] = assay: Antiinflammatory activity in ischemia-reperfused Wistar rat assessed as plasma MDA level at 20 mg/kg, ip (RVb = 3.53 +/- 0.34 nmol/mL); assay type: functional; conditions: route intraperitoneal; in short: as §2
# Rattus norvegicus [15] = assay: Antiinflammatory activity against ischemia-reperfused lung tissue edema Wistar rat assessed as ratio of wet tissue weight to dry tissue weight at 20 mg/kg, ip; assay type: functional; conditions: route intraperitoneal; in short: as §2
smiles,measurement,setting,value
C[C@H]1O[C@@H](CC=O)OC[C@H]1NC(=O)Cc1ccccc1,inhibition in vivo at 20 mg/kg,Mus musculus [1],21.9%
same,inhibition in vivo at 20 mg/kg,Rattus norvegicus [2],18.4%
same,inhibition in vivo at 20 mg/kg,Rattus norvegicus [3],12.9%
same,inhibition in vivo at 20 mg/kg,Rattus norvegicus [4],17.5%
COC(C[C@H]1OC[C@@H](NC(=O)Cc2ccccc2)[C@@H](C)O1)OC,inhibition in vivo at 20 mg/kg,Mus musculus [1],38.1%
same,inhibition in vivo at 20 mg/kg,Rattus norvegicus [2],23.6%
same,inhibition in vivo at 20 mg/kg,Rattus norvegicus [3],17.1%
same,inhibition in vivo at 20 mg/kg,Rattus norvegicus [4],33.3%
COc1ccc2[nH]c3c(c2c1)CCN[C@@H]3C[C@H]1OC[C@@H](NC(=O)Cc2ccccc2)[C@@H](C)O1,inhibition in vivo at 5 mg/kg,Mus musculus [5],18.1%
same,inhibition in vivo at 20 mg/kg,Mus musculus [1],66%
same,pEC50,PC-12 [6],< 4.00
same,inhibition in vivo at 20 mg/kg,Rattus norvegicus [2],44.7%
same,pEC50,PC-12 [7],4.06
same,inhibition in vivo at 10 mg/kg,Mus musculus [8],32.3%
same,inhibition in vivo at 20 mg/kg,Rattus norvegicus [3],34.3%
same,pEC50,PC-12 [9],4.10
same,inhibition in vivo at 20 mg/kg,Rattus norvegicus [4],52.4%
C[C@H]1O[C@@H](C[C@H]2NCCc3c2[nH]c2ccccc32)OC[C@H]1NC(=O)Cc1ccccc1,inhibition in vivo at 20 mg/kg,Mus musculus [1],44.4%
same,inhibition in vivo at 20 mg/kg,Rattus norvegicus [2],34.2%
same,inhibition in vivo at 20 mg/kg,Rattus norvegicus [3],21.4%
same,inhibition in vivo at 20 mg/kg,Rattus norvegicus [4],47.6%
COC(=O)[C@@H]1Cc2c([nH]c3ccccc23)[C@@H](C[C@H]2OC[C@@H](NC(=O)Cc3ccccc3)[C@@H](C)O2)N1,inhibition in vivo at 5 mg/kg,Mus musculus [5],16.8%
same,inhibition in vivo at 20 mg/kg,Mus musculus [1],60%
same,pEC50,PC-12 [6],< 4.00
same,inhibition in vivo at 20 mg/kg,Rattus norvegicus [2],39.5%
same,pEC50,PC-12 [7],4.04
same,inhibition in vivo at 10 mg/kg,Mus musculus [8],30.1%
same,inhibition in vivo at 20 mg/kg,Rattus norvegicus [3],35.7%
same,pEC50,PC-12 [9],4.06
same,inhibition in vivo at 20 mg/kg,Rattus norvegicus [4],49.2%
COC(=O)[C@@H]1Cc2c([nH]c3ccccc23)[C@H](C[C@H]2OC[C@@H](NC(=O)Cc3ccccc3)[C@@H](C)O2)N1,inhibition in vivo at 20 mg/kg,Mus musculus [1],40.6%
same,inhibition in vivo at 20 mg/kg,Rattus norvegicus [2],28.9%
same,inhibition in vivo at 20 mg/kg,Rattus norvegicus [3],20%
same,inhibition in vivo at 20 mg/kg,Rattus norvegicus [4],38.1%
COc1ccc2[nH]c3c(c2c1)CCN[C@@H]3C[C@H]1OC[C@@H](N)[C@@H](C)O1,inhibition in vivo at 5 mg/kg,Mus musculus [5],30.5%
same,Activity,Rattus norvegicus [10],49.5 nmol
same,inhibition in vivo at 20 mg/kg,Mus musculus [1],81.5%
same,Ratio,Rattus norvegicus [11],4.03
same,Activity,Rattus norvegicus [12],10.7 U/g
same,pEC50,PC-12 [6],4.05
same,inhibition in vivo at 20 mg/kg,Rattus norvegicus [2],31.5%
same,pEC50,PC-12 [7],4.49
same,inhibition in vivo at 10 mg/kg,Mus musculus [8],57.8%
same,Activity,Rattus norvegicus [13],76.6 pg/mL
same,Activity,Rattus norvegicus [14],2.05 nmol/mL
same,Ratio,Rattus norvegicus [15],3.98
same,inhibition in vivo at 20 mg/kg,Rattus norvegicus [3],57.1%
same,pEC50,PC-12 [9],4.59
same,inhibition in vivo at 20 mg/kg,Rattus norvegicus [4],68.5%
C[C@H]1O[C@@H](C[C@H]2NCCc3c2[nH]c2ccccc32)OC[C@H]1N,inhibition in vivo at 20 mg/kg,Mus musculus [1],50.4%
same,inhibition in vivo at 20 mg/kg,Rattus norvegicus [2],21%
same,inhibition in vivo at 20 mg/kg,Rattus norvegicus [3],30%
same,inhibition in vivo at 20 mg/kg,Rattus norvegicus [4],59.7%
COC(=O)[C@@H]1Cc2c([nH]c3ccccc23)[C@@H](C[C@H]2OC[C@@H](N)[C@@H](C)O2)N1,inhibition in vivo at 5 mg/kg,Mus musculus [5],35.2%
same,inhibition in vivo at 20 mg/kg,Mus musculus [1],74.3%
same,pEC50,PC-12 [6],4.02
same,inhibition in vivo at 20 mg/kg,Rattus norvegicus [2],26.3%
same,pEC50,PC-12 [7],4.34
same,inhibition in vivo at 10 mg/kg,Mus musculus [8],60%
same,inhibition in vivo at 20 mg/kg,Rattus norvegicus [3],48.6%
same,pEC50,PC-12 [9],4.29
same,inhibition in vivo at 20 mg/kg,Rattus norvegicus [4],61.4%
COC(=O)[C@@H]1Cc2c([nH]c3ccccc23)[C@H](C[C@H]2OC[C@@H](N)[C@@H](C)O2)N1,inhibition in vivo at 20 mg/kg,Mus musculus [1],45.1%
same,inhibition in vivo at 20 mg/kg,Rattus norvegicus [2],15.8%
same,inhibition in vivo at 20 mg/kg,Rattus norvegicus [3],27.1%
same,inhibition in vivo at 20 mg/kg,Rattus norvegicus [4],39.7%
COc1ccc2c(c1)c(CC(=O)O)c(C)n2C(=O)c1ccc(Cl)cc1 [INDOMETHACIN],inhibition in vivo at 20 mg/kg,Rattus norvegicus [2],47.3%
same,inhibition in vivo at 10 mg/kg,Mus musculus [8],73.6%
same,inhibition in vivo at 20 mg/kg,Rattus norvegicus [3],54.3%
same,inhibition in vivo at 20 mg/kg,Rattus norvegicus [4],65.1%
COc1ccc2[nH]cc(CCNC(C)=O)c2c1 [MELATONIN],Activity,Rattus norvegicus [10],40.6 nmol
same,Ratio,Rattus norvegicus [11],3.21
same,Activity,Rattus norvegicus [12],8.6 U/g
same,Activity,Rattus norvegicus [13],53.6 pg/mL
same,Activity,Rattus norvegicus [14],1.75 nmol/mL
same,Ratio,Rattus norvegicus [15],3.55
